Experimental findings from BindingDB's records for doi:10.1021/jm00027a001 (Telios Pharmaceuticals, 1994) are described below.

*1 amine or outer side, *2 acyl side, *3 side chain or, on linkers, in order; H or OH if unused. Where a SMILES comes first, the peptide text is derived from it. Bridges are numbered along the chain shown (N, C = ends). X2 = N[C@H](C(=O)[*:1])C1(S[*:2])CCCCC1

In one assay the target is Integrin alpha-5/beta-1 (Homo sapiens, UniProt P05556+P08648). The assay can be described thus: Binding affinity against integrin alpha5-beta1 in enzyme linked immunosorbent assay (ELISA). On the technique in general: An ELISA detects its analyte on a solid surface through an enzyme-linked reagent.
The target of assay [1] is Integrin alpha-IIb/beta-3 (Homo sapiens, UniProt P05106+P08514). The assay can be described thus: Binding affinity against integrin alpha 2b-beta 3 in enzyme linked immunosorbent assay (ELISA). The gist of the method: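 Purified human platelet αIIbβ3 (from outdated platelets, octyl glucoside extract) in TBS with 20 mM octyl glucoside, 2 mM MgCl2 and 2 mM CaCl2 binds to plate-coated human fibrinogen (10 µg/mL in TBS) with 10-fold serial peptide dilutions for 3 h at room temperature. Bound receptor is detected with rabbit anti-αIIbβ3, then HRP anti-rabbit IgG, with o-phenylenediamine/H2O2 at pH 5.0. IC50 is reported.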

The target of a further assay is Integrin alpha-V/beta-5 (Homo sapiens, UniProt P06756+P18084). The assay can be described thus: Binding affinity against integrin alpha V-beta5 in enzyme linked immunosorbent assay (ELISA). The essentials:
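It is added to wells coated with human vitronectin in 0.1 M carbonate, pH 9.6, with 10-fold serial peptide dilutions for 3 h at room temperature. Detection uses rabbit anti-VnR, HRP anti-rabbit IgG and o-phenylenediamine/H2O2.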

Chain of Integrin alpha-IIb/beta-3 (P05106 27-788 limits assumed): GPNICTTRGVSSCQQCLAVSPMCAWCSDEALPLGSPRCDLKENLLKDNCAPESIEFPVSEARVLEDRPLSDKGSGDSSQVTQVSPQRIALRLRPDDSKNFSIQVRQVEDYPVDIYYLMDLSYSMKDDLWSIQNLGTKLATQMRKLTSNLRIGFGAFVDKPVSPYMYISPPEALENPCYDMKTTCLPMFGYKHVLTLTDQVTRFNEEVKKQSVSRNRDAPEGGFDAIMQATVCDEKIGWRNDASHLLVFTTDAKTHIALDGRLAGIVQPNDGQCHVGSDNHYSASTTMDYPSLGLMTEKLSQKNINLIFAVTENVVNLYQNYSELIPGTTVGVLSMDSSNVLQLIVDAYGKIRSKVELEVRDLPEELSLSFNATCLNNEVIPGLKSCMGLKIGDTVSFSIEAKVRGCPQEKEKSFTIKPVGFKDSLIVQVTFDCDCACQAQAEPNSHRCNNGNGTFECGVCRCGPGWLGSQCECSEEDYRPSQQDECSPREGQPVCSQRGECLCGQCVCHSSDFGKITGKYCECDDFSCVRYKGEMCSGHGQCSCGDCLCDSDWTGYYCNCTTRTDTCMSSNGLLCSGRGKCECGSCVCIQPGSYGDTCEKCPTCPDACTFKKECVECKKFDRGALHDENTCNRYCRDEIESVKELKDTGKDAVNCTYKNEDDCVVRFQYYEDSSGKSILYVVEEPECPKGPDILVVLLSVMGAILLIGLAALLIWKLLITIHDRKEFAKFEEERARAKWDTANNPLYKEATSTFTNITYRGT
Chain of Integrin alpha-IIb/beta-3 (P08514 32-887 limits assumed): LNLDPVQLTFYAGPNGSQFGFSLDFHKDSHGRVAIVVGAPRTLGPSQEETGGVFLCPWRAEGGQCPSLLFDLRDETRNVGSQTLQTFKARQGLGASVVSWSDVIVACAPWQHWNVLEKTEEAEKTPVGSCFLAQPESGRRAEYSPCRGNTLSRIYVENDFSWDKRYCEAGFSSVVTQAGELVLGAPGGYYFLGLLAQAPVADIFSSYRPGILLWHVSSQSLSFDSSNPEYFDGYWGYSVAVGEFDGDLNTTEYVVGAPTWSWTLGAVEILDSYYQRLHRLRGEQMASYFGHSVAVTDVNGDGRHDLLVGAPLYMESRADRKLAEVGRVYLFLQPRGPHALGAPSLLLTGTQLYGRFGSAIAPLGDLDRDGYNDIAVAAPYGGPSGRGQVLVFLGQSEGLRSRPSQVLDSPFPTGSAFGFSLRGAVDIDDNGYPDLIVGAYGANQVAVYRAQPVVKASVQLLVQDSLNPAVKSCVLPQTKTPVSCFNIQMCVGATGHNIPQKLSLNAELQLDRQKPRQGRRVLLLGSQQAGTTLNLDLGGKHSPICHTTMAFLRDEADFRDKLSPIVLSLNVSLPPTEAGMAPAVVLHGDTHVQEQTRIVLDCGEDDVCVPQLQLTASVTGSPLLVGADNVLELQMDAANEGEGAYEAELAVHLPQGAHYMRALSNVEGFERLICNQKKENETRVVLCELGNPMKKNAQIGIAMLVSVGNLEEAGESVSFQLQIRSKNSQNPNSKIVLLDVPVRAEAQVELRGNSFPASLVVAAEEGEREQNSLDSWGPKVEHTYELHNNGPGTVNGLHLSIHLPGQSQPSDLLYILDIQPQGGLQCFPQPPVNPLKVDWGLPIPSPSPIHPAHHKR
Chain of Integrin alpha-IIb/beta-3 (P08514 891-1039 limits assumed): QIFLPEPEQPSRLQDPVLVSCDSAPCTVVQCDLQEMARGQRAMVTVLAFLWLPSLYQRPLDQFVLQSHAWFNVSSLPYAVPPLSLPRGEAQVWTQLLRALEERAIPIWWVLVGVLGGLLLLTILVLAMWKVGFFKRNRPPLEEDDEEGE
Chain of Integrin alpha-V/beta-5 (P06756 31-889 limits assumed): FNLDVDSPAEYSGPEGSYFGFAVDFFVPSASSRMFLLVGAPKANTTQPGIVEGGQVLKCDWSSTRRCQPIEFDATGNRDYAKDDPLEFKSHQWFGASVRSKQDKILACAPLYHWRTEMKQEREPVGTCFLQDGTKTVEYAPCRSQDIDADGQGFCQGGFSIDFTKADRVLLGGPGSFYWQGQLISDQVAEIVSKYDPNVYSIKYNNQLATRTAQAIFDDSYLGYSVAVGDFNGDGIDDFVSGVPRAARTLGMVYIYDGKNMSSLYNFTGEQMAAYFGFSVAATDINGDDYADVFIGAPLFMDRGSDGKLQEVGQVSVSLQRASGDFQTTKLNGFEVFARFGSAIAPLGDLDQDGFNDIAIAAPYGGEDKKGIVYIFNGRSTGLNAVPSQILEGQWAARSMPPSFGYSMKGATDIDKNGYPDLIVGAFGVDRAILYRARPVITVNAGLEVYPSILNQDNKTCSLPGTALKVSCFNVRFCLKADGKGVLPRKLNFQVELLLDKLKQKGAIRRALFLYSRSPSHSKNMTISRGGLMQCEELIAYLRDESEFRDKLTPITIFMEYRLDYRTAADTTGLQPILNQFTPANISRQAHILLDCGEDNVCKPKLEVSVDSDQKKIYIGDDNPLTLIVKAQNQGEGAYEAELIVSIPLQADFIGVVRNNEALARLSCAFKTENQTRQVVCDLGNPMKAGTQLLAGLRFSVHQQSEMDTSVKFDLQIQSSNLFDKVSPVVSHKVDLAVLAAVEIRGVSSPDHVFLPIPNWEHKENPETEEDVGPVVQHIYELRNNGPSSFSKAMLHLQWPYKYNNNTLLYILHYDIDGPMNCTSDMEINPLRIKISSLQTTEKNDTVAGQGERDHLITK
Chain of Integrin alpha-V/beta-5 (P06756 891-1048 limits assumed): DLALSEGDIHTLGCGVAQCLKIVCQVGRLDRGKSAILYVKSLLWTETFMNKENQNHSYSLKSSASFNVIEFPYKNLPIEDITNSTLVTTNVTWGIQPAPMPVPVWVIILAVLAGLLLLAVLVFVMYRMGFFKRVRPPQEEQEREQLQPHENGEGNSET
Chain of Integrin alpha-V/beta-5 (P18084 24-799 limits assumed): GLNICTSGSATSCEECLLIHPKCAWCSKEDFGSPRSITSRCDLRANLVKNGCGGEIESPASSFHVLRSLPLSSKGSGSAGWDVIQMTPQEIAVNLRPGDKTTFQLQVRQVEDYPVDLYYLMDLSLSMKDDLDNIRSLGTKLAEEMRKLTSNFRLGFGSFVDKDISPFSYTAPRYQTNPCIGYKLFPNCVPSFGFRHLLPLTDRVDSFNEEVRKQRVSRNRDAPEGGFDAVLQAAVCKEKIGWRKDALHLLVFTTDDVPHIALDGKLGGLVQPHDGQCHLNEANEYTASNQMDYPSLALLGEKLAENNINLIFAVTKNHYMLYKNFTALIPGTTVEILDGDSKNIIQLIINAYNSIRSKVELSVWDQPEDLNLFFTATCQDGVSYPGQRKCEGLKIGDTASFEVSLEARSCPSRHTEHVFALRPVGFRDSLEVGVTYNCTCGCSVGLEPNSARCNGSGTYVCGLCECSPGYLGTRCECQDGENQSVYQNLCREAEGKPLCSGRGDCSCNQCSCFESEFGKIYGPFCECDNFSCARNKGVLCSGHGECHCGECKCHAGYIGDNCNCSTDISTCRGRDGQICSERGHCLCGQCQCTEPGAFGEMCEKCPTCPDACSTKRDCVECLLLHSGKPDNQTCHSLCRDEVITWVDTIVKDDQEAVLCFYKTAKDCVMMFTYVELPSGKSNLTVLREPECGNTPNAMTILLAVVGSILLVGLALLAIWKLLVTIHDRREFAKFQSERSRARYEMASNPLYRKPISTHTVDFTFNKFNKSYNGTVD

As a reminder, the IC50 is the midpoint of a concentration-inhibition curve. A high value points to weaker potency. Take `COc1ccc(C[C@@H]2NC(=O)[C@H](CC(=O)O)NC(=O)CNC(=O)[C@H](CCCN=C(N)N)NC(=O)[C@H](Cc3c[nH]cn3)NC(=O)[C@H](CCCN=C(N)N)NC(=O)[C@@H](N)CCC/N=C(/N)NC(=O)[C@@H](N)C3(CCCCC3)SSC[C@@H](C(=O)N[C@@H](CCCN=C(N)N)C(=O)O)NC(=O)[C@H](CCCN=C(N)N)NC2=O)cc1` [R(Pmc)-G-H-R-G-D-(Y-OMe)-R-C-R] (H-RRHRGDY(Me)RCR-OH; linker 1-9 via X2): the IC50 (at Integrin alpha-5/beta-1; in assay [1]) was 6.2 µM each time.

Turning to `COc1ccc(C[C@@H]2NC(=O)[C@H](CC(=O)O)NC(=O)CNC(=O)[C@H](CCCN=C(N)N)NC(=O)[C@H](Cc3c[nH]cn3)NC(=O)[C@H](CC(N)=O)NC(=O)[C@@H](N)CCC/N=C(/N)NC(=O)[C@@H](N)C3(CCCCC3)SSC[C@@H](C(=O)N[C@@H](CCCN=C(N)N)C(=O)O)NC(=O)[C@H](CCCN=C(N)N)NC2=O)cc1` [R(Pmc)-N-H-R-G-D-(Y-OMe)-R-C-R] (H-RNHRGDY(Me)RCR-OH; linker 1-9 via X2), the IC50 (at Integrin alpha-V/beta-5; in assay [1]) was 4.7 µM in each case.
